Laboratory results taken from ChEMBL document CHEMBL1123615, “1,3-Dialkyl-4-(iminoarylmethyl)-1H-pyrazol-5-ols. A series of novel potential antipsychotic agents” (J Med Chem, 1987).

Columns and labels:
[1] = tested on: Mus musculus; assay: Inhibition of locomotor activity (LMA) and motor coordination in mice by intraperitoneal administration.; format: functional; conditions: ip
Outline: (§1)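 Mice scored for inhibition of spontaneous locomotor activity and for ataxia (impaired motor coordination). Nine mice per dose; ED50 derived from at least three doses.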

[2] = tested on: Mus musculus; assay: Inhibition of ataxia in mice by intraperitoneal administration.; format: functional; conditions: ip; outline: as §1
[3] = target: D(2) dopamine receptor (Rattus norvegicus, UniProt P61169); assay: In vitro binding affinity against Dopamine receptor D2 by displacement of [3H]haloperidol from rat striatal membranes.; format: cell membranes, Membrane
[4] = target: alpha-2 adrenergic receptor (Rattus norvegicus); assay: Affinity for displacement of [3H]clonidine labeled alpha-2 adrenergic receptor
[5] = tested on: Rattus norvegicus; assay: Inhibition of sidman avoidance in rats, activity expressed as ED50 mg/kg per orally.; format: functional; conditions: po
Outline: (§2)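 Sidman avoidance in rats or squirrel monkeys with oral dosing; ED50 given in mg/kg.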

[6] = Inhibition of sidman avoidance in squirrel monkeys, activity expressed as ED50 mg/kg per orally.; format: functional; conditions: po; outline: as §2
[7] = tested on: Rattus norvegicus; assay: Inhibition of self-stimulation in rats, activity expressed as ED50 mg/kg per orally.; format: functional; conditions: po
Outline: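 Oral dosing in rats; suppression of high baseline self-stimulation measured; ED50 given in mg/kg.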

[8] = target: D(1A) dopamine receptor (Rattus norvegicus, UniProt P18901); assay: Affinity for displacement of [3H]SCH-23390 labeled Dopamine receptor D1
Outline: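 [3H]SCH23390 binding (D1 label), run by a method from earlier work. IC50 obtained by non-linear regression over four or five concentrations. Reference standard SCH23390 included.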

[9] = tested on: Rattus norvegicus; assay: Effect on serum prolactin level, activity expressed as percent control at 23.7 and 27.0 mg/kg per orally.; format: functional
Outline: (§3)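 Rats dosed orally and killed 1 h after administration; serum prolactin measured. Values are means from groups of five animals, expressed as % of vehicle control.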

[10] = Extrapyramidal syndrome(EPS) signs in cebus monkeys, activity expressed as MED mg/kg per orally.; format: functional; conditions: po; read-out: MED
Outline: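 Cebus monkeys previously sensitized to haloperidol, observed for dystonic signs after oral dosing. Minimal effective dose determined in at least three animals.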

[11] = target: alpha-1 adrenergic receptor (Rattus norvegicus); assay: Affinity for displacement of [3H]WB-4101 labeled alpha-1 adrenergic receptor
[12] = tested on: Rattus norvegicus; assay: Effect on serum prolactin level, activity expressed as percent control at 27.0 mg/kg per orally.; format: functional; outline: as §3
[13] = tested on: Rattus norvegicus; assay: Effect on serum prolactin level, activity expressed as percent control at 23.7 mg/kg per orally.; format: functional; conditions: in the assay text read “27.0 mg/kg” for “23.7 mg/kg”; outline: as §3

Chain of D(2) dopamine receptor (P61169 whole entry): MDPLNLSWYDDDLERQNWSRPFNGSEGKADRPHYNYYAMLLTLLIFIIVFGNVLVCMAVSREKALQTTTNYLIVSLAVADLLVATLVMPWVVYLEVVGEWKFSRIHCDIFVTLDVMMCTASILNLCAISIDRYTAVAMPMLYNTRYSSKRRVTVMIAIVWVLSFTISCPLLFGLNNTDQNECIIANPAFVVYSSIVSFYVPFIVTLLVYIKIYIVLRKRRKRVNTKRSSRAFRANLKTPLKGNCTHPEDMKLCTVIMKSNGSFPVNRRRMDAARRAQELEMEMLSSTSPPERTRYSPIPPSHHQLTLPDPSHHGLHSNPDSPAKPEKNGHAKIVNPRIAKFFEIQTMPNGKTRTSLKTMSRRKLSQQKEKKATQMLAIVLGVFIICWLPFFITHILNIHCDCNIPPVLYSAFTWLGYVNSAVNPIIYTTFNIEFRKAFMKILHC
Chain of D(1A) dopamine receptor (P18901 whole entry): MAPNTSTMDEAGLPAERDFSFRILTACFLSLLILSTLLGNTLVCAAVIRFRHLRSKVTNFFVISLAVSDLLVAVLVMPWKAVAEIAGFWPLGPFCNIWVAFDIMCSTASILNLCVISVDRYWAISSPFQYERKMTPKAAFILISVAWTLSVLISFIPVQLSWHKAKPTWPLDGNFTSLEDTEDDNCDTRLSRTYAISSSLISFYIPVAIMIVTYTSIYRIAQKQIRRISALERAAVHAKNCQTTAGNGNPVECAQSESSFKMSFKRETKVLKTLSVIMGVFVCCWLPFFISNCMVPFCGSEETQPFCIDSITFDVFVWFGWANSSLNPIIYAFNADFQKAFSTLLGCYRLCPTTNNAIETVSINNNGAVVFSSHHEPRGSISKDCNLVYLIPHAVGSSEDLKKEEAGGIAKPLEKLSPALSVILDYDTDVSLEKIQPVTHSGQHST

Row | SMILES | ED50 [1] [mg/kg] | ED50 [2] [mg/kg] | IC50 [3] [µM] | further results
1 | CCn1[nH]c(C)c(C(=N)c2ccccc2)c1=O | 11.8 | 21.5 | > 10 | –
2 | Cc1[nH]n(C)c(=O)c1C(=N)c1ccc(Cl)cc1 | 18.9 | > 56 | – | –
3 | Cc1[nH]n(C)c(=O)c1C(=N)c1cccc(F)c1 | 35.6 | 63.6 | > 10 | –
4 | Cc1[nH]n(C)c(=O)c1C(=N)c1ccc(N)cc1 | > 100 | > 100 | – | –
5 | C/N=C(/c1cccc(Cl)c1)c1c(C)[nH]n(C)c1=O | 50.5 | 73.1 | – | –
6 | CC(=O)/N=C(\c1cccc(Cl)c1)c1c(C)[nH]n(C)c1=O | 25.1 | > 100 | > 1 | –
7 | Cc1[nH]n(C)c(=O)c1C(=N)c1ccc([N+](=O)[O-])cc1 | > 90 | > 90 | – | –
8 | Cc1[nH]n(C(C)C)c(=O)c1C(=N)c1cccc(Cl)c1 | 25 | > 30 | > 10 | –
9 | Cc1[nH]n(C)c(=O)c1C(=N)c1cc(Cl)cc(Cl)c1 | 34.9 | > 100 | – | –
10 | CCCCn1[nH]c(C)c(C(=N)c2cccc(Cl)c2)c1=O | 88.3 | 62.5 | – | –
11 | CCCn1[nH]c(C)c(C(=N)c2cccc(Cl)c2)c1=O | 21.5 | > 30 | > 10 | –
12 | CCCn1[nH]c(C)c(C(=N)c2ccccc2)c1=O | 11.6 | 25.2 | – | –
13 | Cn1[nH]cc(C(=N)c2cccc(Cl)c2)c1=O | 47.8 | > 100 | – | –
14 | Cc1cccc(C(=N)c2c(C)[nH]n(C)c2=O)c1 | 33.1 | 79.3 | – | –
15 | Cc1[nH]n(C)c(=O)c1C(=N)c1ccco1 | 33.6 | > 100 | – | –
16 | Cc1[nH]n(C)c(=O)c1/C(=N/C(=O)C(Cl)Cl)c1cccc(Cl)c1 | 35.5 | > 100 | > 1 | –
17 | Cc1[nH]n(C)c(=O)c1C(=N)c1cccs1 | 40.5 | > 90 | – | –
18 | COc1ccccc1C(=N)c1c(C)[nH]n(C)c1=O | 46.6 | 87.9 | – | –
19 | Cc1[nH]n(C)c(=O)c1C(=N)c1ccc2ccccc2c1 | 65.6 | > 100 | – | –

Row | SMILES | ED50 [1] [mg/kg] | ED50 [2] [mg/kg] | IC50 [3] [µM] | further results
20 | Cc1[nH]n(C)c(=O)c1C(=N)c1cccc(Cl)c1 | 15.2 | > 100 | > 10 | IC50 [4]: > 10 µM; ED50 [5]: 17 mg/kg; ED50 [6]: 16.3 mg/kg; ED50 [7]: 23.7 mg/kg; IC50 [8]: > 10 µM; Control [9]: -25%; minimal effective dose [10]: > 100 mg/kg; IC50 [11]: > 10 µM
21 | Cc1[nH]n(C)c(=O)c1C(=N)c1cccc(Br)c1 | 20.5 | > 30 | > 10 | –
22 | Cc1ccc(C(=N)c2c(C)[nH]n(C)c2=O)cc1 | > 100 | > 100 | – | –
23 | COc1ccc(C(=N)c2c(C)[nH]n(C)c2=O)cc1 | > 100 | > 100 | – | –
24 | Cc1[nH]n(C)c(=O)c1C(=N)c1ccc(C(F)(F)F)cc1 | 31.4 | > 30 | > 10 | –
25 | Cc1[nH]n(C)c(=O)c1C(=N)c1cccc([N+](=O)[O-])c1 | 38.8 | > 100 | – | –
26 | Cc1[nH]n(C)c(=O)c1C(=N)c1cccc(C(F)(F)F)c1 | > 30 | > 30 | – | –
27 | Cc1[nH]n(C)c(=O)c1C(=N)c1ccccc1 | 13.9 | 30.2 | > 10 | –
28 | Cn1[nH]cc(C(=N)c2ccccc2)c1=O | 49.1 | > 100 | – | –
29 | CCc1[nH]n(C)c(=O)c1C(=N)c1cccc(Cl)c1 | 60.6 | 47.6 | – | –
30 | Cc1[nH]n(C)c(=O)c1C(=N)c1ccccc1Cl | 31.1 | 50.8 | – | –
31 | CCn1[nH]c(C)c(C(=N)c2cccc(Cl)c2)c1=O | 16 | 45.3 | > 10 | –
32 | Cc1[nH]n(C)c(=O)c1C(=N)c1ccc(F)cc1 | 15 | > 30 | > 10 | –
33 | Cc1[nH]n(C)c(=O)c1C(=N)c1ccc(Cl)c(Cl)c1 | 26.4 | > 30 | – | –
34 | CCCCn1[nH]c(C)c(C(=N)c2ccccc2)c1=O | 48.7 | > 100 | – | –
35 | Cc1[nH]n(C)c(=O)c1/C(=N/C(=O)C(F)(F)F)c1cccc(Cl)c1 | 17.9 | > 100 | > 10 | –
36 | CN1CCN(C2=Nc3cc(Cl)ccc3Nc3ccccc32)CC1 [CLOZAPINE] | – | 10 | – | –
37 | CSc1ccc2c(c1)N(CCC1CCCCN1C)c1ccccc1S2 (stereo not given) [THIORIDAZINE] | 2.9 | > 100 | – | Control [12]: 918%; ED50 [5]: 14.4 mg/kg; Control [13]: 918%; ED50 [6]: 4 mg/kg; ED50 [7]: 28.3 mg/kg; minimal effective dose [10]: 2.5 mg/kg
